Measured values taken from ChEMBL document CHEMBL1671655, “Anidulafungin is fungicidal and exerts a variety of postantifungal effects against Candida albicans, C. glabrata, C. parapsilosis, and C. krusei isolates” (2009).
≈ marks a conversion by molar mass, not a printed value. Calls of active or inactive are those of the source. No cut-off for these calls is given here. Starred links: 1 amine or outer side, 2 acyl side, 3 side chain; linkers in the order of their positions; H or OH if unused. Positions of bridges follow the written chain, without caps; N, C: chain ends. Non-standard residues stand in square brackets, D forms with d. Residues, ends and D or L forms follow the SMILES beside them. *: point of attachment. pTerphenylCO(4''-OnC5H11) = CCCCCOc1ccc(-c2ccc(-c3ccc(C(=O)*)cc3)cc2)cc1; Orn(4R-OH,5R-OH) = O=C([C@H](C[C@@H](O)[C@@H](O)N[*:3])N[*:1])[*:2]; hTyr(3S-OH,4S-OH) = N[C@H](C(=O)O)[C@H](O)[C@@H](O)c1ccc(O)cc1; Pro(3S-OH,4S-Me) = C[C@H]1CN[C@H](C(=O)O)[C@H]1O; Hyp = O=C(O)[C@@H]1C[C@@H](O)CN1

Experiments:
[1] = tested on: Pichia kudriavzevii; assay: Antifungal activity against Candida krusei isolate ATCC 6258 by CLSI M27-A3 broth microdilution method; format: functional
How it was run: (§1)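 CLSI M27-A3 broth microdilution in RPMI 1640 buffered to pH 7.0 with MOPS. Starting inoculum 0.5 x 10^3 to 2.5 x 10^3 cells/ml, incubated at 35°C. MIC read as the lowest concentration giving >50% growth reduction versus control. Each isolate tested on at least three occasions.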

[2] = tested on: Nakaseomyces glabratus; assay: Increase in susceptibility to SDS in Candida glabrata isolate 3 assessed as cell wall damage at 16 times MIC after 1 hr relative to control; format: functional, organism-based
How it was run: (§2)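 Cells recovered 8 h after a 1-h drug exposure were grown in YPD with 1% glucose to exponential phase and adjusted to OD599 0.1. Undiluted culture and 10-fold serial dilutions were spotted onto YPD plates containing SDS (0.01 to 0.04%), then incubated 72 h at 30°C. Growth compared with unexposed control cells; triplicate.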

[3] = tested on: Candida albicans; assay: Fungicidal activity against Candida albicans isolate S assessed as log reduction in bacterial count at 4 times MIC after drug exposure for 1 hr followed by washout measured after 48 hrs in the absence of drug by PAFE study; format: functional
How it was run: (§3)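 Starting inoculum ~1 x 10^5 to 5 x 10^5 CFU/ml in MOPS-buffered RPMI 1640 (pH 7.0) with drug at multiples of the CLSI M27-A3 MIC. After 1 h at 35°C, cells washed and centrifuged three times at 1,400 x g for 10 min, then resuspended in warm drug-free RPMI. Shaken at 35°C and plated on SDA at 0–48 h; CFU counted after 48 h. Run twice per isolate; means.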

[4] = tested on: Candida albicans; assay: Antifungal activity against Candida albicans isolate 1 assessed as cell wall damage at 4 times MIC by Transmission electron microscopy; format: functional, organism-based
How it was run: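 Cells recovered 8 h after a 1-h drug exposure were grown on SDA for 24 h at 35°C. Colonies fixed at 4°C in 0.1 M cacodylate (pH 7.2) with 2% glutaraldehyde and 2% paraformaldehyde, ethanol-dehydrated and embedded in Lowicryl K4M. Thin sections examined by transmission EM.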

[5] = tested on: Nakaseomyces glabratus; assay: Increase in susceptibility to calcofluor white in Candida glabrata isolate 1 assessed as cell wall damage at 16 times MIC after 1 hr relative to control; format: functional, organism-based
How it was run: (§4)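 Cells recovered 8 h after a 1-h drug exposure were grown to exponential phase in YPD with 1% glucose and adjusted to OD599 0.1. Undiluted and 10-fold serially diluted cultures were spotted onto YPD plates containing calcofluor white, then incubated at 30°C for 72 h. Growth compared with no-drug control cells; triplicate.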

[6] = tested on: Candida parapsilosis; assay: Increase in susceptibility to calcofluor white in Candida parapsilosis isolate 1 assessed as cell wall damage at MIC after 1 hr relative to control; format: functional, organism-based
How it was run: (§5)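 Candida given a 1-h anidulafungin pulse in MOPS-buffered RPMI 1640 (pH 7.0) at 35°C, washed three times by centrifugation, and regrown drug-free. Cells collected 8 h later, grown in YPD with 1% glucose to exponential phase, and set to OD599 0.1. Undiluted culture and 10-fold dilutions (4 µl) spotted on YPD plates with calcofluor white, then 30°C for 72 h. Triplicate; compared with no-drug cells.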

[7] = tested on: Candida parapsilosis; assay: Increase in susceptibility to SDS in Candida parapsilosis isolate 1 assessed as cell wall damage at 16 times MIC after 1 hr relative to control; format: functional, organism-based; how it was run: as §2
[8] = tested on: Nakaseomyces glabratus; assay: Increase in susceptibility to SDS in Candida glabrata isolate 3 assessed as cell wall damage at 4 times MIC after 1 hr relative to control; format: functional, organism-based; how it was run: as §2
[9] = tested on: Candida albicans; assay: Antifungal activity against Candida albicans ATCC 90028 assessed as time period for bacterial growth inhibition at 4 times MIC after 1 hr drug exposure; format: functional
How it was run: (§6)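 Inoculum of about 1 x 10^5 to 5 x 10^5 CFU/ml in MOPS-buffered RPMI (pH 7.0), shaken at 35°C and exposed to drug for 1 h. Cells then washed and centrifuged three times and resuspended in drug-free warm RPMI. Samples plated on SDA at 0, 2, 4, 8, 12, 24 and 48 h, with CFU counted after 48 h at 35°C. Run twice per isolate; values are means.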

[10] = tested on: Meyerozyma guilliermondii; assay: Antifungal activity against Candida guilliermondii by NCCLS M27A broth microdilution method; format: functional
[11] = tested on: Candida parapsilosis; assay: Antifungal activity against Candida parapsilosis isolate 1 assessed as time period for bacterial growth inhibition at 4 times MIC after 1 hr drug exposure; format: functional; how it was run: as §6
[12] = tested on: Candida albicans; assay: Fungicidal activity against Candida albicans isolate 2 assessed as log reduction in bacterial count at MIC after drug exposure for 1 hr followed by washout measured after 48 hrs in the absence of drug by PAFE study; format: functional; how it was run: as §3
[13] = tested on: Candida albicans; assay: Antifungal activity against Candida albicans ATCC 90028 by CLSI M27-A3 broth microdilution method; format: functional; how it was run: as §1
[14] = tested on: Nakaseomyces glabratus; assay: Increase in susceptibility to calcofluor white in Candida glabrata isolate 3 assessed as cell wall damage at 4 times MIC after 1 hr relative to control; format: functional, organism-based; how it was run: as §4
[15] = tested on: Candida albicans; assay: Antifungal activity against Candida albicans by NCCLS M27A broth microdilution method; format: functional
[16] = tested on: Pichia kudriavzevii; assay: Fungicidal activity against Candida krusei isolate 1 assessed as log reduction in bacterial count at MIC after 48 hrs by time-kill analysis; format: functional; conditions: isolate 1, 48 h
How it was run: (§7)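 Isolates subcultured twice on SDA, suspended to 0.5 McFarland, giving ~1 x 10^5 to 5 x 10^5 CFU/ml in MOPS-buffered RPMI 1640 (pH 7.0) with or without drug at multiples of MIC (MIC by CLSI M27-A3). Tubes shaken at 35°C with continuous drug. Sampled at 0–48 h, diluted 10-fold and plated on SDA; CFU counted after 48 h at 35°C. Run twice per isolate; means.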

[17] = tested on: Candida parapsilosis; assay: Increase in susceptibility to calcofluor white in Candida parapsilosis isolate A assessed as cell wall damage at MIC after 1 hr relative to control; format: functional, organism-based; how it was run: as §5
[18] = tested on: Nakaseomyces glabratus; assay: Inhibition of Candida glabrata isolate 1 adherence to human buccal epithelial cells at 4 times MIC after 1 hr by adherence assay relative to control; format: functional, Epithelial cell
How it was run: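 Candida collected 8 h after a 1-h 4x MIC pulse and washout were grown on SDA for 24 h at 35°C. Buccal epithelial cells were pooled from three donors and washed in PBS. Cells (1 x 10^5/ml) were mixed 1:1 by volume with Candida (1 x 10^6/ml) and shaken 1 h at 37°C. Mixtures were filtered, washed, and Gram-stained, and Candida were counted per 100 epithelial cells. Run in duplicate on ≥2 occasions; Student's t test against unexposed controls.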

[19] = tested on: Candida albicans; assay: Antifungal activity against Candida albicans isolate 1 by CLSI M27-A3 broth microdilution method; format: functional; how it was run: as §1
[20] = tested on: Candida albicans; assay: Antifungal activity against Candida albicans isolate 1 coincubated with mouse J774 macrophages assessed as macrophage induced bacterial cell killing at 4 times MIC (reference value: 14 +/- 8 %); format: functional
[21] = tested on: Pichia kudriavzevii; assay: Antifungal activity against Candida krusei assessed as time period for bacterial regrowth inhibition after 1 hr drug exposure; format: functional
[22] = tested on: Nakaseomyces glabratus; assay: Fungicidal activity against Candida glabrata isolate 1 assessed as log reduction in bacterial count at MIC after 48 hrs by time-kill analysis; format: functional; conditions: isolate 1, 48 h; how it was run: as §7
[23] = tested on: Nakaseomyces glabratus; assay: Antifungal activity against Candida glabrata isolate 1 assessed as time period for bacterial growth inhibition at 4 times MIC after 1 hr drug exposure; format: functional; how it was run: as §6
[24] = tested on: Candida parapsilosis; assay: Antifungal activity against Candida parapsilosis isolate S by CLSI M27-A3 broth microdilution method; format: functional; conditions: Lodderomyces parapsilosis; how it was run: as §1

SMILES: CCCCCOc1ccc(-c2ccc(-c3ccc(C(=O)N[C@H]4C[C@@H](O)[C@@H](O)NC(=O)[C@@H]5[C@@H](O)[C@@H](C)CN5C(=O)[C@H]([C@@H](C)O)NC(=O)[C@H]([C@H](O)[C@@H](O)c5ccc(O)cc5)NC(=O)[C@@H]5C[C@@H](O)CN5C(=O)[C@H]([C@@H](C)O)NC4=O)cc3)cc2)cc1 [ANIDULAFUNGIN] ({pTerphenylCO(4''-OnC5H11)}-[Orn(4R-OH,5R-OH)]T[Hyp][hTyr(3S-OH,4S-OH)]T[Pro(3S-OH,4S-Me)]; lactam 1-C)
- MIC [1]: 0.06 µg/mL (≈ 0.0526 µM)
- Activity [2]: Active
- log reduction [3]: 2.09 log CFU/ml
- Activity [4]: Active
- Activity [5]: Active
- Activity [6]: Active
- Activity [7]: Active
- Activity [8]: Active
- Time [9]: 8 h
- MIC90 [10]: 2 µg/mL (≈ 1.75 µM)
- Time [11]: 8 h
- log reduction [12]: 0.86
- MIC [13]: 0.03 µg/mL (≈ 0.0263 µM)
- Activity [14]: Active
- MIC90 [15]: 0.06 µg/mL (≈ 0.0526 µM)
- log reduction [16]: 1.74 log CFU/ml
- Activity [17]: Active
- inhibition (INH) [18]: 62%
- MIC [19]: 0.015 µg/mL (≈ 0.0132 µM)
- inhibition (INH) [20]: 37%
- Time [21]: >=12 hr
- log reduction [22]: 1.8 log CFU/ml
- Time [23]: 8 h
- MIC [24]: 1 µg/mL (≈ 0.877 µM)
